According to article PMC11966317 (ACS Omega, 2025):

Key:
[1] = tested on: heart, liver, spleen, lungs, and kidneys; experiment: HE staining of major organs after treatment; assay type: in vivo, NOD/SCID mice; details: kidneys after 10 mg/kg every 3 days, five doses
[2] = tested on: CHO-hPD-L1 tumors; experiment: Tumor volume and body weight during treatment; assay type: in vivo, NOD/SCID mice; details: 10 mg/kg every 3 days, five doses, monitored every 3 days
Procedure, shortened: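 Mice bearing CHO-hPD-L1 tumours were randomised to PBS or the anti-PD-L1 antibody (n = 3 each). Either was given at 10 mg/kg via the tail vein every 3 days, five doses over a 14-day cycle. Tumour volume and body weight were recorded. Endpoint was tumour volume >1500 mm3 or maximum diameter >20 mm.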

Atezolizumab: anti-PD-L1 monoclonal antibody
histopathology of major organs (HE staining) [1]: No histopathological abnormalities | body weight versus PBS group [2]: no notable differences in body weight
